Reference: PubChem BioAssay AID1040 (The Scripps Research Institute Molecular Screening Center, 2008)
The whole screen tested about 200,000 compounds, of which about 2,000 (1%) were called active. This is one part of a sample in which actives are shown more often than they occur.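 Rule for the calls: active = inhibition above the campaign mean inhibition of all tested compounds plus 3 SD (cut at about 20% in these data); inactive = the rest.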

Each compound was assayed against Neuropeptide Y receptor type 1 (Homo sapiens) (UniProt P25929) (assay: blockers of human neuropeptide Y Y1 receptor – cell-based, primary screen (AID 1040;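 note: 0% = DMSO wells given NPY plus isoproterenol and 100% = isoproterenol alone without NPY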)). Settings: HEK293-CNG Y1 cells, membrane potential fluorescence; at 3.6 µM; stronger effect = higher value; NPY at EC95, then isoproterenol.
How it was run: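 Material: Y1- and CNG-channel-expressing HEK293 cells / Probe or stimulus: NPY 25 nM then isoproterenol 1 µM plus Ro 20-1724 25 µM / Doses: 3.6 µM single dose, DMSO 0.4% / Schedule: compound incubation 1 h at room temperature, readout 45 min post-stimulation / Signal: membrane potential fluorescence / Benchmarks: isoproterenol-only wells as full block versus NPY-plus-isoproterenol wells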

Neuropeptide Y receptor type 1 (Homo sapiens), sequence (P25929 whole entry, looked up): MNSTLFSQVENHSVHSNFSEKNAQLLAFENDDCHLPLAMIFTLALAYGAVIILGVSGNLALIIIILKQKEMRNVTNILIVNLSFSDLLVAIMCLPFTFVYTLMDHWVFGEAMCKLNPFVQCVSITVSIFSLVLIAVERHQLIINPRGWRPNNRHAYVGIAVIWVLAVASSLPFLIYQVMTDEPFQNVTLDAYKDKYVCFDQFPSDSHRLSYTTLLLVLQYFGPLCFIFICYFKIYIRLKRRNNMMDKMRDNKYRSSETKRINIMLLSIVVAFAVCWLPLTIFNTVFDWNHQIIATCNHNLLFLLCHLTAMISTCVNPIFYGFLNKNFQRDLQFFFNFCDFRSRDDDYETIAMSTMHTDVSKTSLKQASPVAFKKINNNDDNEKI

Row | SMILES | inhibition
1 | CCN(CC)S(=O)(=O)c1ccc(Cl)c(NC(=O)c2ccncc2)c1 | 1.54% (inactive)
2 | CS/C(=C\[N+](=O)[O-])Nc1ccc(C)cc1 | 10.6% (inactive)
3 | COc1ccccc1OCc1ccc(C(=O)N2CCN(C)CC2)o1 | 6.16% (inactive)
4 | Nc1nc(SCC(=O)NNc2c(Cl)cc(Cl)cc2Cl)n[nH]1 | 8.35% (inactive)
5 | COc1ccc(CN(C)C(=S)Nc2ccc(Cl)cc2Cl)cc1 | 3.26% (inactive)
6 | O=C(CN1CCCCC1)Nc1ccccc1Cl | -2.44% (inactive)
7 | O=C1c2cccnc2C(Nc2ccc(S(=O)(=O)N3CCCCCC3)cc2)N1Cc1ccccc1 (stereo not given) | 30.7% (active)
8 | O=C(Nc1cccc(Cl)c1)Nc1ccccc1NS(=O)(=O)c1cccs1 | -7.2% (inactive)
9 | O=C(C(=O)N1CCc2ccccc2C1)N1CCc2ccccc2C1 | 1.24% (inactive)
10 | CCN1CCN(c2ccc([N+](=O)[O-])cc2C(=O)c2ccc(Cl)cc2)CC1 | 36.6% (active)
11 | O=S(=O)(NCc1ccccc1)c1ccc(S(=O)(=O)N2CCCC2)cc1 | 1% (inactive)
12 | CCCN(CC(=O)Nc1ccc(C(N)=O)cc1)CC(=O)Nc1ccccc1C | -0.18% (inactive)
13 | CCOP(=O)(OCC)C(Nc1cccc(C)c1)c1ccc(F)cc1 (stereo not given) | 6.17% (inactive)
14 | Cc1noc(C)c1C(=O)N(CC(=O)NC1CCCC1)Cc1ccccc1F | 1.99% (inactive)
15 | O=C(CSc1cccc[n+]1[O-])c1ccc(Cl)cc1 | 0.77% (inactive)
16 | CN(C)CCCCCN(C)Cc1cc2ccccc2o1 | 22.6% (active)
17 | CCOc1ccccc1Nc1ccc(C(=O)O)cc1[N+](=O)[O-] | 3.86% (inactive)
18 | O=C(CN1C(=O)NC2(CCCCCC2)C1=O)NC1CC1 | 0.75% (inactive)
19 | COC(=O)c1nc2n(n1)C(c1ccc([N+](=O)[O-])cc1)C(C(=O)Nc1ccc(Cl)cc1)=C(C)N2 (stereo not given) | -1.89% (inactive)
20 | CCn1ccnc1CN1CCCC(C(=O)c2ccc3c4c(cccc24)CC3)C1 (stereo not given) | 3.36% (inactive)
21 | O=C(c1cccc(S(=O)(=O)Nc2ccccc2Cl)c1)N1CCN(C(=O)c2ccco2)CC1 | -2.11% (inactive)
22 | COc1ccc(-n2nc3c(c2NC(=O)c2ccc(N4C(=O)CCC4=O)cc2)CSC3)cc1 | 2.78% (inactive)
23 | CC1CCc2c(sc3nc4n(c(=O)c23)CCS4)C1 (stereo not given) | -3.28% (inactive)
24 | O=C(CC1CCCCC1)NCc1ccc(F)cc1 | -0.26% (inactive)
25 | Cc1cc(C)cc(C(=O)NC(=S)Nc2ccc3[nH]c(=O)[nH]c3c2)c1 | 6.81% (inactive)

Row | SMILES | inhibition
26 | O=C(c1cc(-c2cccc(O)c2)on1)N1CCc2ccccc2C1 | 2.12% (inactive)
27 | CC(=O)Nc1nonc1-c1nc2ccccc2n1Cc1ccccn1 | 1.23% (inactive)
28 | O=C(c1ccccc1)c1ccc(OCC(O)CN2CCCC2)cc1 (stereo not given) | 20.8% (active)
29 | CCCCC(=O)Nc1nc(C)c(-c2csc(Nc3ccc(Cl)cc3)n2)s1 | 4.16% (inactive)
30 | COCCCNC(=S)N(Cc1ccccc1)Cc1ccc(F)cc1 | 2.32% (inactive)
31 | Oc1ccccc1C=NC1CCCCC1N=Cc1ccccc1O (stereo not given) | 4.16% (inactive)
32 | COc1ccccc1NC(=O)COC(=O)Cc1ccc(S(=O)(=O)N2CCCCC2)s1 | -4.82% (inactive)
33 | O=C(N/N=C/c1ccc(Br)o1)c1cncc(Br)c1 | 0.31% (inactive)
34 | Cc1cccc(OCC(=O)Nc2ccccc2F)c1 | 5.47% (inactive)
35 | Cc1ccc(-n2nc3ccc(NC(=O)/C=C/c4ccco4)cc3n2)cc1C | 6.59% (inactive)
36 | Cc1ccc(N2C(=O)C3CC3C2=O)cc1 (stereo not given) | -4.56% (inactive)
37 | CC(=O)Nc1ccc(/C(C)=N/NC(=O)CN(c2ccccc2Br)S(C)(=O)=O)cc1 | -2.53% (inactive)
38 | Cc1ccc(-c2cc(C(=O)N3CCc4ccccc4C3)no2)cc1 | 28.6% (active)
39 | NNC(=O)c1cnn(-c2ccccc2)c1C(F)(F)F | 3.72% (inactive)
40 | CCC(=O)Nc1sc(C(=O)Nc2ccccc2)c(C)c1C(=O)OC | 7.74% (inactive)
41 | CC(Nc1nc(N2CCOCC2)nc2ccccc12)c1ccccc1 (stereo not given) | 8.28% (inactive)
42 | Nc1ccc(Cl)c(S(=O)(=O)Nc2ccccc2Cl)c1 | -0.95% (inactive)
43 | CCC/C=C(\CCC)C(NC(=O)Cc1ccccc1)c1ccc(C(=O)OC)cc1 (stereo not given) | 26.8% (active)
44 | C/C(=N/O)c1ccc(N2C(=O)C3C4C=CC(C3C2=O)C2C3C(=O)N(c5ccc(/C(C)=N/O)cc5)C(=O)C3C42)cc1 (stereo not given) | 20.7% (active)
45 | COc1ccc2c(c1)C(C)=CC(C)(C)N2C(=O)Nc1ccccc1 | 13.7% (inactive)
46 | COc1ccc(/C(=N\O)c2nccc3cc(OC)c(OC)cc23)cc1OC | 5.85% (inactive)
47 | O=C(Cc1cccs1)N(CC1CCCO1)C1(C(=O)NC2CCCCC2)CCCCC1 (stereo not given) | 50.3% (active)
48 | Cc1ccsc1C(C(=O)NC1CCCCC1)N(C(=O)Cc1cccs1)C1CC1 (stereo not given) | 4.38% (inactive)
49 | CCOC(=O)Nc1ccccc1N1C(=O)c2ccccc2C1=O | -3.15% (inactive)
50 | CCNC(=O)COC(=O)/C=C/c1c(C)nn(Cc2cccc(OC)c2)c1Cl | 9.4% (inactive)

Row | SMILES | inhibition
51 | CC(=O)c1cnc(SCC(=O)O)nc1C | -4% (inactive)
52 | CCC(c1nnnn1C1CCCC1)N(Cc1cccs1)Cc1cc2cccc(C)c2[nH]c1=O (stereo not given) | 20.4% (active)
53 | C/C=C/c1ccc(OCC(O)CN2CCCCCCC2)c(OC)c1 (stereo not given) | 16.4% (inactive)
54 | COc1ccc(-n2nc(C(=O)Nc3cc(OC)c(OC)c(OC)c3)c3ccccc3c2=O)c(OC)c1 | 1.85% (inactive)
55 | Cc1ccccc1NC(=O)NC1(C(=O)N2CCCC2)CCCCC1 | 0.5% (inactive)
56 | CCN1CCN(CCNC(=O)c2ccc(/C=C3/Sc4ccccc4N(Cc4cccc(C)c4)C3=O)cc2)CC1 | 23.1% (active)
57 | Cc1nn(CC(=O)Nc2ccc(C#N)cc2)c(C)c1[N+](=O)[O-] | -0.39% (inactive)
58 | Cc1ccc(C(C(=O)NCc2ccco2)N(CC2CCCO2)C(=O)Cn2nnc3ccccc32)cc1 (stereo not given) | 2.99% (inactive)
59 | COc1ccc(CCNC2=C(Cl)C(=O)N(Cc3ccccc3)C2=O)cc1OC | -3.95% (inactive)
60 | O=C(Nc1ccc(N2C(=O)c3cccc4cccc(c34)C2=O)cc1)c1ccc(N2CCCCC2)c([N+](=O)[O-])c1 | -0.12% (inactive)
61 | O=C(COc1nc2ccccc2nc1N1CCOCC1)NCC(F)(F)F | 3.34% (inactive)
62 | COc1ccc2c(c1)C(C)=CC(C)(C)N2C(=O)CNCc1ccc2c(c1)OCO2 | 27.3% (active)
63 | CCCCCCCCn1c2c(c(=N)c3c1CCC3)CCCC2 | 81.5% (active)
64 | N=c1c2c(-c3ccccc3)c(-c3ccccc3)n(Cc3ccccc3)c2ncn1CCCO | 73.2% (active)
65 | Cc1ccc2nc(-c3ccc(NC(=O)CN(C)S(=O)(=O)c4ccccc4)cc3)sc2c1 | -3.73% (inactive)
66 | COc1ccc(NC(=O)/C(C#N)=C\c2cc(OC)c(OCc3ccc(C(=O)O)cc3)cc2Br)cc1 | 2.86% (inactive)
67 | Cc1ccc(C(=O)N2CCCC(c3ccccc3)=N2)cc1 | 0.71% (inactive)
68 | CCOC(=O)C1CCN(C(=O)/C=C/c2cc(OC)c(OC)c(OC)c2)CC1 | -1.4% (inactive)
69 | Clc1ccccc1-c1cc(COc2ccc3ccccc3c2)no1 | 25.6% (active)
70 | Cc1cc(N2CCN(C)CC2)nc2ccc(NC(=S)N3CCOCC3)cc12 | 6.76% (inactive)
71 | CC(=O)c1ccc(N2CCN(S(=O)(=O)c3c(C)[nH]c(=O)[nH]c3=O)CC2)cc1 | -3.11% (inactive)
72 | Cc1ccnc(NC(=O)CCC(=O)N(CC(=O)NCc2ccccc2)Cc2ccco2)c1 | 2.07% (inactive)
73 | Cc1nc(-c2ccccc2)cn2c1nc1ccccc12 | 5.56% (inactive)
74 | CCCCn1c(CN2CCN(CCO)CC2)nc2ccccc21 | 6.52% (inactive)
75 | O=C(NCCCN1CCOCC1)c1cnn2c(-c3ccccc3)cc(-c3ccccc3)nc12 | 30.1% (active)

Row | SMILES | inhibition
76 | CC(Oc1ccccc1F)C(=O)NN (stereo not given) | 2.86% (inactive)
77 | COc1ccccc1NC(=O)CSc1nc2sc(C)c(C)c2c(=O)n1Cc1ccco1 | 9.58% (inactive)
78 | O=C1C(=O)N(c2ccccc2)c2ccccc21 | 7.08% (inactive)
79 | COn1c(-c2ccc(Cl)cc2Cl)nc2ncccc21 | 5.03% (inactive)
80 | Cc1ccc(C)c(NC(=S)NCC(c2cccnc2)N2CCOCC2)c1 (stereo not given) | 0.28% (inactive)
81 | CCOC(=O)N1CCN(C(=O)c2cnc3n(c2=O)CCS3)CC1 | -1.03% (inactive)
82 | Cc1c(Cl)c([N+](=O)[O-])nn1CC(=O)NCC1CCCO1 (stereo not given) | -5.55% (inactive)
83 | CC(C)CNC(=O)COC(=O)c1ccccc1OCC(=O)Nc1ccc(Br)cc1 | 3.51% (inactive)
84 | S=c1[nH]nc(Nc2ccccc2)s1 | 7.84% (inactive)
85 | Cn1c(=O)c2c(ncn2CCc2ccccc2)n(C)c1=O | -0.86% (inactive)
86 | Cc1ncc([N+](=O)[O-])n1CCOC(=O)c1ccc(Br)cc1 | -0.91% (inactive)
87 | Cc1cc(C)c2[nH]c(=O)c(CN(Cc3ccccc3)C(=S)NCCCN(C)C)cc2c1 | 25.1% (active)
88 | CCC(C)[C@@H](C(=O)N1CCNCC1)n1cc(CCCCN)nn1 (stereo not given in full) | 1.85% (inactive)
89 | O=C(Nc1ccccc1Cl)/C(Cl)=C(\Cl)S(=O)c1ccccc1 (stereo not given) | 27.5% (active)
90 | NS(=O)(=O)c1ccc(CCNC(=O)c2ccc([N+](=O)[O-])cc2[N+](=O)[O-])cc1 | 0.19% (inactive)
91 | CC(C)Cn1c(CN(Cc2ccccc2)Cc2ccccc2)nc2c1c(=O)n(C)c(=O)n2C | 13.4% (inactive)
92 | COCCNc1nc2nonc2nc1N1CCCC1c1nccs1 (stereo not given) | 0.14% (inactive)
93 | O=[N+]([O-])c1cccc(C2=NCCS2)c1 | 2.43% (inactive)
94 | CCCOC(=O)c1[nH]c2c(c1C)C(=O)CC(c1cccs1)C2 (stereo not given) | 33.9% (active)
95 | COc1ccc(C(CCNCc2ccccc2F)c2ccc(F)cc2)cc1 (stereo not given) | 9.35% (inactive)
96 | CCOCCCNCc1cc(Br)ccc1OCC | 11.8% (inactive)
97 | Cc1ccc(SCC(=O)c2sc(-c3ccccc3)nc2C)cc1 | 8.05% (inactive)
98 | c1ccc(-c2nnc(N3CCOCC3)c3ccccc23)cc1 | -0.9% (inactive)
99 | Cc1cccc(C)c1OCC(=O)NC(Cc1c[nH]c2ccccc12)C(=O)O (stereo not given) | 6.9% (inactive)
100 | CC(Nc1nc(N2CCCC2)nc2ccccc12)c1ccccc1 (stereo not given) | 32.6% (active)
